Bioassay records deposited in PubChem BioAssay by Sanford-Burnham Center for Chemical Genomics.
SENP6 block: SENP6 protease inhibition | Recombinant SENP6 catalytic domain, aminoluciferin luminescence | AID 2599 | actives 1.8% (n = 330,000) | Q9GZR1 | inhibition, % at 10 µM;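 active = inhibition above about 50% at the single tested dose, limit read from the data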;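 also: plate controls were DMSO wells with enzyme for no effect and DMSO wells lacking enzyme for full effect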
SENP8 block-1: inhibitors of human SENP8 protease | Q96LD8 | purified SENP8, Z-RLRGG-aminoluciferin cleavage, luminescence | inhibition, % at 10 µM | actives 1.2% (n = 330,000) | AID 2540; in the data active = inhibition above about 50%
SENP1 FRET inh: blocks the human SENP1 SUMO protease catalytic domain. Q9P0U3. recombinant SENP1 catalytic domain, CyPet-SUMO1-YPet FRET cleavage. inhibition, % at 10 µM. actives 0.21% (n = 360,000). AID 624204;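 active = inhibition at least 30% at 10 µM, raw YFP signal under a set limit, fluorescence ratio 0.5 to 1.5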;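 also: 0% = enzyme with DMSO and 100% = no enzyme wells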
Target sequence (Q9P0U3 419-644 limits assumed): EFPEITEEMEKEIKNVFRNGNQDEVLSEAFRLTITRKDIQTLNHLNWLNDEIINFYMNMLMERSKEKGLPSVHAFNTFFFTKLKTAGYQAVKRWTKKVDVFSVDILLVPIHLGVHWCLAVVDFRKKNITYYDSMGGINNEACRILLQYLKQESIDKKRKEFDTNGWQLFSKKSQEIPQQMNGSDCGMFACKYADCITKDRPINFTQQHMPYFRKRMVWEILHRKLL
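System: Recombinant human SENP1 catalytic domain, His6-tagged | Incubation: Enzyme reaction for 50 min at room temperature, dark | Medium: Tris pH 8 with BME, BSA, NP40 and catalase | Also added: 25 nM SUMO1 FRET substrate | Compound: 10 µM single point, 0.5% DMSO | Measured by: FRET fluorescence in CFP and YFP emission channels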
SENP8 block-2: blocks human SENP8 cleavage of Nedd8 substrate; inhibition, % at 20 µM; recombinant SENP8, Nedd8 substrate fluorescence; AID 602440; actives 0.64% (n = 360,000); Q96LD8; in the data active = inhibition mostly above about 40%, no sharp cut-off; inactive = mostly below about 27%
SENP7 inh: inhibitors of human SENP7 protease | Q9BQF6 | recombinant SENP7, Z-RLRGG-aminoluciferin luminescence, 40 min | inhibition, % at 5 µM | actives 1.5% (n = 330,000) | AID 434973;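 active = inhibition above about 50% at the single test dose, limit read from the data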;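 also: plate controls were DMSO with enzyme for no effect and no enzyme buffer wells for full effect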
Target sequence (Q9BQF6 706-1050 limits assumed): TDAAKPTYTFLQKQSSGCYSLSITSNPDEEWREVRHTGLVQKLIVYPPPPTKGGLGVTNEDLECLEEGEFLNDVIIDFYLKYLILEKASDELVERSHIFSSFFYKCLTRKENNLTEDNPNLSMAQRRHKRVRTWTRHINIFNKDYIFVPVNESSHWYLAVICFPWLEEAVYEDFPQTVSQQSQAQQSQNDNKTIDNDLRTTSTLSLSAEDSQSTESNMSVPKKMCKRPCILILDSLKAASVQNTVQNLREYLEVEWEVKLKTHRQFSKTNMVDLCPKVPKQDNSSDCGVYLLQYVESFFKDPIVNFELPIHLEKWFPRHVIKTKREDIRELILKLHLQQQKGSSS
SENP8 confirm: human SENP8 inhibition, confirmed | shares compounds with SENP7 inh | Recombinant SENP8, Z-RLRGG-aminoluciferin luminescence, 60 min | inhibition, % at 12.5 µM | actives 40% (n = 6,200) | AID 488912;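 active = mean inhibition across replicates above about 50%, limit read from the data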
SENP6 conf: confirmation of human SENP6 protease inhibitors; shares compounds with SENP7 inh; actives 58% (n = 6,200); inhibition, % at 12.5 µM; AID 488915; recombinant SENP6, Z-RLRGG-aminoluciferin luminescence
SENP7 conf: confirmation of human SENP7 protease inhibitors | shares compounds with SENP7 inh | recombinant SENP7, Z-RLRGG-aminoluciferin luminescence, 40 min | inhibition, % at 12.5 µM | actives 69% (n = 6,200)
Casp3 SENP sel: selectivity test for SENP inhibitors: human caspase-3 inhibition | inhibition, % at 12.5 µM | shares compounds with SENP7 inh | actives 60% (n = 6,200) | purified caspase-3, Z-DEVD-aminoluciferin luminescence, 60 min;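 active = mean inhibition above about 50%, limit read from the data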;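 also: plate controls were enzyme with DMSO for no effect and wells without caspase-3 for full effect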
SENP luc ctr: luminescence interference (SENP counter-screen); inhibition, % at 12.5 µM; AID 488919; Pre-incubated SENP8/Z-RLRGG-aminoluciferin, luciferase luminescence interference; shares compounds with SENP7 inh; actives 39% (n = 6,200);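 active = mean inhibition above about 50% when retested at one dose, limit read from the data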;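 also: plate controls were DMSO wells with completed reaction for no effect and substrate without enzyme for full effect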
Numbers without * were called inactive; i = inactive; · = not tested or not shown. Sampled rows, rich in hits. Any-hit rate of the full collection: about 2.5%.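 The calls were made as follows, unless noted: active = mean inhibition above about 50% in the one-dose retest (limit read from the data); inactive = the rest.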

SMILES	SENP6 block	SENP8 block-1	SENP1 FRET inh	SENP8 block-2	SENP7 inh	SENP8 confirm	SENP6 conf	SENP7 conf	Casp3 SENP sel	SENP luc ctr
COc1ccc(-c2ccc3c(N)c(C(=O)c4cccc(OC)c4)sc3n2)cc1	21	-3	-25	-260	14	·	·	·	·	·
O=C(Nc1ccc(OCc2ccccc2)cc1)Nc1cccnc1	1	-16	1	20	-11	·	·	·	·	·
O=C(Oc1ccc(-c2ccccc2)cc1)c1ccco1	·	·	1	20	·	·	·	·	·	·
O=C(c1nc2ccccn2c1CNCCCn1cccn1)N1CCCC1	-9	-6	-3	1	-9	·	·	·	·	·
CCC(C)NC(=O)c1nn(Cc2ccccc2)c(=O)c2ccccc12 (centres undefined)	-9	-9	-1	3	4	·	·	·	·	·
CCOc1ccc(N/C(N)=N/c2nc(CSc3nnc(C)s3)cc(=O)[nH]2)cc1	55*	3	-2	25	0	-11	-8	-7	-3	-7
Cc1nnc(SCC(=O)NC2CC2)s1	-4	1	4	5	5	·	·	·	·	·
CC1(C(=O)Nc2ccc(Cl)c(Cl)c2)CCN1Cc1ccccc1OC(F)F (centres undefined)	·	·	3	31	·	·	·	·	·	·
COc1ccc2nc(NC(=O)Nc3ccccc3)sc2c1	68*	49	1	0	85*	44	46	91*	52*	11
Cc1cc2c(cc1C)-c1nnnn1C(N1CCC(Cc3ccccc3)CC1)C(=O)N2 (centres undefined)	·	·	-1	19	·	·	·	·	·	·
Cc1ccccc1Nc1nc(N)c2ccccc2n1	3	91*	1	-230	95*	94*	95*	102*	97*	95*
Cc1ccc2nc(NC(=O)c3cccs3)sc2c1	92*	89*	0	-361	98*	42	89*	92*	74*	6
COc1cc(NS(=O)(=O)c2ccc(NC(=O)/C(=C/c3ccccc3Cl)NC(=O)c3ccccc3)cc2)nc(OC)n1	64*	3	-2	17	4	-20	-17	-3	-7	-5
COc1ccccc1-c1noc(-c2cccs2)n1	76*	59*	2	16	68*	78*	78*	92*	78*	80*
Cc1cc(C(=O)Nc2ccccn2)cs1	72*	49	1	6	71*	40	47	85*	85*	63*
CC1CC(Nc2cccc(O)c2)=CC(=O)O1 (centres undefined)	-7	-3	-6	-1	2	·	·	·	·	·
CC(C)(C)C(=O)OCc1nc(-c2ccc3c(c2)OCCO3)cs1	89*	86*	0	14	88*	90*	90*	71*	77*	59*
O=C(CCCc1ccccc1)c1ccccc1	80*	59*	1	11	60*	-6	46	86*	40	11
CC(C)N(CCCNC(=O)Cn1c(=O)c2cccn2c2ccccc21)Cc1ccccc1	13	-4	-3	-2	3	·	·	·	·	·
C=CCn1c(C)cc(C(=O)CSc2nnc(NCc3ccccc3)s2)c1C	·	·	1	9	·	·	·	·	·	·
COc1ccc(NC(=O)c2ccccc2F)cc1Cl	81*	76*	0	18	79*	83*	84*	92*	88*	21
Oc1ccc(C=Nc2cccc3ccccc23)c(O)c1	70*	44	-1	-435	33	-7	2	1	9	1
CCCNC(=O)c1ccc(-c2nc3ccccc3s2)s1	89*	84*	-27	-420	87*	8	86*	99*	55*	25
O=C(O)CCCc1ccc2c(c1)CCc1ccccc1-2	50*	34	1	-29	-14	77*	76*	88*	68*	81*
CC1CCN(c2cc(N(C)CCO)c([N+](=O)[O-])c3nonc23)CC1	2	4	6	28	90*	9	7	-2	-5	-7
SMILES	SENP6 block	SENP8 block-1	SENP1 FRET inh	SENP8 block-2	SENP7 inh	SENP8 confirm	SENP6 conf	SENP7 conf	Casp3 SENP sel	SENP luc ctr
N#Cc1c(NC(=O)c2ccc([N+](=O)[O-])o2)sc2c1CCC2	80*	47	-82	35	15	58*	79*	79*	76*	10
CC(C(=O)O/N=C(\N)c1ccccn1)c1ccc([N+](=O)[O-])cc1 (centres undefined)	10	4	1	8	4	·	·	·	·	·
C/C(=N\NS(=O)(=O)c1ccc(C(C)(C)C)cc1)c1ccccc1	-22	-6	1	7	-13	·	·	·	·	·
Cc1ccc(/C=N/Nc2ccc(C(=O)O)cc2)o1	92*	78*	0	-4	71*	65*	58*	91*	85*	82*
Cc1ccc(NC(=O)COCC(=O)Nc2ccc(F)cc2)cc1	0	-7	0	39	-1	·	·	·	·	·
Cc1noc(C)c1C(=O)OCC(=O)c1ccc[nH]1	-2	-2	-7	11	5	·	·	·	·	·
O=C(ONC(=O)C1CCCCC1C(=O)NOC(=O)c1ccccc1)c1ccccc1 (centres undefined)	·	·	3	-4	·	·	·	·	·	·
Cc1cccc(C)c1NC(=O)Cn1c(=O)n(CCCC(=O)NC2CCN(Cc3ccccc3)CC2)c(=O)c2ccccc21	-14	-1	-1	15	1	·	·	·	·	·
COc1ccc(NC(=O)c2ccc3c(c2)N(C)CCS3)cc1	15	2	-1	-396	15	·	·	·	·	·
COc1ccc(C(=O)CSc2nnc(CNC(=O)c3ccccc3F)n2C)cc1OC	-20	-1	0	10	-7	·	·	·	·	·
Nc1nc(Nc2ccc(Cl)cc2)nc2ccccc12	98*	95*	0	-272	97*	96*	97*	101*	93*	95*
Cc1cc(C)c2c(N)c(C(=O)Nc3ncc(C)s3)sc2n1	87*	72*	-20	i	26	-25	86*	99*	92*	-2
O=C(Nc1ccc2c(c1)CCC2)Nc1ccccc1Cl	95*	91*	0	1	94*	42	93*	72*	81*	17
